Measured values taken from ChEMBL document CHEMBL1142492 (J Med Chem, 2008).

What was measured:
[1] = target: Mitogen-activated protein kinase 8 (Homo sapiens) (UniProt P45983); assay: Inhibition of JNK1 at 3 uM
[2] = target: Tyrosine-protein kinase ABL1 (Homo sapiens) (UniProt P00519); assay: Inhibition of ABL1 at 3 uM
[3] = target: AP2-associated protein kinase 1 (Homo sapiens) (UniProt Q2M2I8); assay: Inhibition of AAK1 at 3 uM
[4] = target: Calcium/calmodulin-dependent protein kinase type II subunit beta (Homo sapiens) (UniProt Q13554); assay: Inhibition of CAMK2B at 3 uM
[5] = target: Cyclin-dependent kinase 18 (Homo sapiens) (UniProt Q07002); assay: Inhibition of PCTK3 at 3 uM
[6] = target: T1, CYP1A2 (Homo sapiens, UniProt P05177); assay: Inhibition of human CYP1A2 at 10 uM; format: ADME
T1 sequence (P05177 whole entry): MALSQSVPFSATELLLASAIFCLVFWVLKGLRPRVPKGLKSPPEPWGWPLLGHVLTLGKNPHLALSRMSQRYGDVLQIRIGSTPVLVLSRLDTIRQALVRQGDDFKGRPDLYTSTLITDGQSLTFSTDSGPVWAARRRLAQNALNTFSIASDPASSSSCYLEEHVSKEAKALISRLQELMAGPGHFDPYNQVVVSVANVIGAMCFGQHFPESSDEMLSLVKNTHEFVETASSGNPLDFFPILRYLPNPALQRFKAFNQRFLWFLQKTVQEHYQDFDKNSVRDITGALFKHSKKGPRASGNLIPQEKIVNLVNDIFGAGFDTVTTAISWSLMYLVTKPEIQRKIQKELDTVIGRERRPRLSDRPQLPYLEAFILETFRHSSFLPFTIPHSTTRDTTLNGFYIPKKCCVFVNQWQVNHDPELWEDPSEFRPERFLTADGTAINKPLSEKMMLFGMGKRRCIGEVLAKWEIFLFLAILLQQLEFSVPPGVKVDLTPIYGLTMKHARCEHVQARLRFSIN

[7] = target: Serine/threonine-protein kinase BRSK2 (Homo sapiens) (UniProt Q8IWQ3); assay: Inhibition of BRSK2 at 3 uM
[8] = target: Tyrosine-protein kinase ITK/TSK (Homo sapiens) (UniProt Q08881); assay: Inhibition of ITK at 3 uM
[9] = target: Activin receptor type-1 (Homo sapiens) (UniProt Q04771); assay: Inhibition of ACVR1 at 3 uM
[10] = target: Serine/threonine-protein kinase 32B (Homo sapiens) (UniProt Q9NY57); assay: Inhibition of YANK2 at 3 uM
Chain of Serine/threonine-protein kinase 32B (Homo sapiens) (Q9NY57 whole entry): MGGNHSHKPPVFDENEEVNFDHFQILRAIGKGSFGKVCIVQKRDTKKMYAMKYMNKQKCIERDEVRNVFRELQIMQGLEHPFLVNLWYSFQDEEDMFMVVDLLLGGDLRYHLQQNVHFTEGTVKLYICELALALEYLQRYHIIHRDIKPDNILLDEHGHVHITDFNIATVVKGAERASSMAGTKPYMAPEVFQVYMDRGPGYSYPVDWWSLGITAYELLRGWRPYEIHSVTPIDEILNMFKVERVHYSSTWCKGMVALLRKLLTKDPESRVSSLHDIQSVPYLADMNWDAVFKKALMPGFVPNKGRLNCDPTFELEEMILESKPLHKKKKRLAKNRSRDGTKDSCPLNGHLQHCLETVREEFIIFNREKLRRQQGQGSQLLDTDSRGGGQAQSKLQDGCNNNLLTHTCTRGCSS

[11] = target: Mitogen-activated protein kinase kinase kinase 7 (TAK1) (Homo sapiens) (UniProt O43318); assay: Inhibition of TAK1 at 3 uM
Chain of Mitogen-activated protein kinase kinase kinase 7 (TAK1) (Homo sapiens) (O43318 whole entry, looked up): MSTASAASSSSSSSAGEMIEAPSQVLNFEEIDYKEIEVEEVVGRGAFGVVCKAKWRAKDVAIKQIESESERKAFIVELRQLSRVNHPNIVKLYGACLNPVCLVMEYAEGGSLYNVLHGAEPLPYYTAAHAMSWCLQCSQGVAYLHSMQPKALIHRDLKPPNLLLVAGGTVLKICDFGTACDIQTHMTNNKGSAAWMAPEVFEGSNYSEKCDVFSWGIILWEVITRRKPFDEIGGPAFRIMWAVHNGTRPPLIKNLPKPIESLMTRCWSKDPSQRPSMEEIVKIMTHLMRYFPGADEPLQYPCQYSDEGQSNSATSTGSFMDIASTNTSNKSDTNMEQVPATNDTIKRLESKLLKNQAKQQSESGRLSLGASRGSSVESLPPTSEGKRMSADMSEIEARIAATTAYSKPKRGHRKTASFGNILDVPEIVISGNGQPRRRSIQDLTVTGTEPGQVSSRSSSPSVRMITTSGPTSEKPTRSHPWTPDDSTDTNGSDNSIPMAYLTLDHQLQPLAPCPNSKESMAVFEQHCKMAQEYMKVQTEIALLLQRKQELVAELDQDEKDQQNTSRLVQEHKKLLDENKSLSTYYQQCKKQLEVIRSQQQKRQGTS

[12] = test system: Tyrosine-protein kinase ABL1 (Homo sapiens), P00519 [H396P]; assay: Inhibition of ABL1 H396P mutant at 3 uM
[13] = target: Serine/threonine-protein kinase D1 (Homo sapiens) (UniProt Q15139); assay: Inhibition of PRKD1 at 3 uM
[14] = target: Serine/threonine-protein kinase ULK2 (Homo sapiens) (UniProt Q8IYT8); assay: Inhibition of ULK2 at 3 uM
[15] = Volume of distribution in Sprague-Dawley rat at 1 mg/kg, iv; settings: in vivo
[16] = target: Serine/threonine-protein kinase MRCK beta (Homo sapiens) (UniProt Q9Y5S2); assay: Inhibition of MRCKB at 3 uM
[17] = target: cGMP-dependent protein kinase 2 (Homo sapiens) (UniProt Q13237); assay: Inhibition of PRKG2 at 3 uM
[18] = target: Inhibitor of nuclear factor kappa-B kinase subunit beta (Homo sapiens) (UniProt O14920); assay: Inhibition of IKK-beta at 3 uM
Chain of Inhibitor of nuclear factor kappa-B kinase subunit beta (Homo sapiens) (O14920 whole entry): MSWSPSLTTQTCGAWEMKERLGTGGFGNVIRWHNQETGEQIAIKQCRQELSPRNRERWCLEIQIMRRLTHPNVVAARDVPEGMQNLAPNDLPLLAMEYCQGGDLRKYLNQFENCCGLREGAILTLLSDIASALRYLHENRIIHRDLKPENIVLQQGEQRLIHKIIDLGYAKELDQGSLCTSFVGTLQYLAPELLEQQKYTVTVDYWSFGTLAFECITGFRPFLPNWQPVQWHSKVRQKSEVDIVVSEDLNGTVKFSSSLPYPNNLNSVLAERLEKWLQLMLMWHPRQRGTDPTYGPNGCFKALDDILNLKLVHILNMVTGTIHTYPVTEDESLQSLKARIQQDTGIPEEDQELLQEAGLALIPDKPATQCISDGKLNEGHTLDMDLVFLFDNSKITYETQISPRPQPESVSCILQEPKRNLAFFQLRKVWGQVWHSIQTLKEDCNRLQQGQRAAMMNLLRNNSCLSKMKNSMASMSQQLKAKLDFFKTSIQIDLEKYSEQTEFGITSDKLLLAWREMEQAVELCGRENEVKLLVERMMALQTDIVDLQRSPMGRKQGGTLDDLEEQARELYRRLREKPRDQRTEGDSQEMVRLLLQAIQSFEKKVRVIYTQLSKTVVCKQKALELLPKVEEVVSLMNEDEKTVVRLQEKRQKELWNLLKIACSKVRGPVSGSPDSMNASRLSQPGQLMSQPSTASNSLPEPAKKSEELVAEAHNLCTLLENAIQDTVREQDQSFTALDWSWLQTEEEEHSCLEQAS

[19] = target: 5-hydroxytryptamine receptor 2A (Homo sapiens) (UniProt P28223); assay: Inhibition of human 5HT2 receptor at 3 uM
Chain of 5-hydroxytryptamine receptor 2A (Homo sapiens) (P28223 whole entry): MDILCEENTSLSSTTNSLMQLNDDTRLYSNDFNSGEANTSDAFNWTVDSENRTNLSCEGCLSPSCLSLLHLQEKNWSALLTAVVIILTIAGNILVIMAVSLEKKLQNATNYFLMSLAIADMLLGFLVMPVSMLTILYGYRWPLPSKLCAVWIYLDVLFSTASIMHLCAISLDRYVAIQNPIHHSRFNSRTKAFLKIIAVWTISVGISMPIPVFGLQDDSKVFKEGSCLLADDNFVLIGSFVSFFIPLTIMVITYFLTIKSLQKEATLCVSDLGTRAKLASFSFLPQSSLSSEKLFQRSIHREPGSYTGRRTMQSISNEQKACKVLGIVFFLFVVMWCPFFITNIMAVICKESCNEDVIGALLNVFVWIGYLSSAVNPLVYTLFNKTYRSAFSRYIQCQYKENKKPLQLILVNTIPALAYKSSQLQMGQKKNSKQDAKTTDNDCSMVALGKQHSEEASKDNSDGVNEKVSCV
Procedure, shortened: (§1)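 Counter-screen binding/enzyme panel at single 3 μM, n=2; results as percent inhibition. Species per target as listed (rat NMDA, GABAA sites; human receptors, transporters; rabbit ACE).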

[20] = test system: Tyrosine-protein kinase ABL1 (Homo sapiens), P00519 [F317I]; assay: Inhibition of ABL1 F317I mutant at 3 uM
[21] = target: Casein kinase I isoform epsilon (Homo sapiens) (UniProt P49674); assay: Inhibition of CSNK1E at 3 uM
[22] = target: Rho-associated protein kinase 2 (Homo sapiens, UniProt O75116); assay: Inhibition of ROCK2
[23] = target: Angiopoietin-1 receptor (Homo sapiens) (UniProt Q02763); assay: Inhibition of TIE2 at 3 uM
Chain of Angiopoietin-1 receptor (Homo sapiens) (Q02763 whole entry): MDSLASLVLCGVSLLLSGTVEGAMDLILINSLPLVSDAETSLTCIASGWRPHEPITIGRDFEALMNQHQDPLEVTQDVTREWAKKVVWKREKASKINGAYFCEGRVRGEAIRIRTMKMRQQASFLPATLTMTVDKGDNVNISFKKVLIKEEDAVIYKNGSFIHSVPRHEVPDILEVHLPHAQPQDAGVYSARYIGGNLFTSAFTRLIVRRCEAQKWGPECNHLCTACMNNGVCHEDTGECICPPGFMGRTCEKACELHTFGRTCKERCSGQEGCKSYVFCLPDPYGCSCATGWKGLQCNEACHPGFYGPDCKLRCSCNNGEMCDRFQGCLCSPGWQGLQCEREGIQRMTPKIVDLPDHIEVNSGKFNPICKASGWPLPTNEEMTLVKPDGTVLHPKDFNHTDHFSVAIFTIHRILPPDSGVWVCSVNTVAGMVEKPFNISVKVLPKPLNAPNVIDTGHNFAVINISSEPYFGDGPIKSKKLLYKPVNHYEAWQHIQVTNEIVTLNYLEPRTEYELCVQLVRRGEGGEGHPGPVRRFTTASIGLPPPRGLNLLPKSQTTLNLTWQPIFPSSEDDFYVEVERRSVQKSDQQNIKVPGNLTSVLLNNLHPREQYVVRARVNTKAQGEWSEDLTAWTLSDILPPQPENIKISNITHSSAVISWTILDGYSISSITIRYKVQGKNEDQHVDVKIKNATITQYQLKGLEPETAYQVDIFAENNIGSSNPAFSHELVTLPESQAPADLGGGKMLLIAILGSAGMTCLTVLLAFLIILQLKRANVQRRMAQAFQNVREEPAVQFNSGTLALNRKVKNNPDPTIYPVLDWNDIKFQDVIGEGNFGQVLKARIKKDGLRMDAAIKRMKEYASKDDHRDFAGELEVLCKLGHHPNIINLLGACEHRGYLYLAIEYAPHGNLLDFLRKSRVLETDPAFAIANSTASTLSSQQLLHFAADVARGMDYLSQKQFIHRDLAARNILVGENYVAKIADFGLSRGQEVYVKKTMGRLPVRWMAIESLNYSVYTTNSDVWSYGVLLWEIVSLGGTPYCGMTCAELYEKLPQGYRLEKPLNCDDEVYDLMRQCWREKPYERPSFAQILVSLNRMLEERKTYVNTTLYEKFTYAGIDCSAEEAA

[24] = target: Tyrosine-protein kinase receptor UFO (Homo sapiens) (UniProt P30530); assay: Inhibition of AXL at 3 uM
[25] = target: Serine/threonine-protein kinase DCLK1 (Homo sapiens) (UniProt O15075); assay: Inhibition of DCAMKL1 at 3 uM
[26] = target: cGMP-dependent protein kinase 1 (Homo sapiens) (UniProt Q13976); assay: Inhibition of PRKG1 at 3 uM
[27] = target: Mitogen-activated protein kinase 12 (Homo sapiens) (UniProt P53778); assay: Inhibition of p38-gamma at 3 uM
[28] = target: Citron Rho-interacting kinase (Homo sapiens) (UniProt O14578); assay: Inhibition of CIT at 3 uM
[29] = target: RAC-alpha serine/threonine-protein kinase (Homo sapiens, UniProt P31749); assay: Inhibition of AKT1 at 3 uM
[30] = target: RAC-gamma serine/threonine-protein kinase (Homo sapiens) (UniProt Q9Y243); assay: Inhibition of AKT3 at 3 uM
[31] = test system: Tyrosine-protein kinase ABL1 (Homo sapiens), P00519 [E255K]; assay: Inhibition of ABL1E255K mutant at 3 uM
[32] = target: Mitogen-activated protein kinase 10 (Homo sapiens) (UniProt P53779); assay: Inhibition of JNK3 at 3 uM
[33] = target: Mitogen-activated protein kinase kinase kinase kinase 4 (Homo sapiens) (UniProt O95819); assay: Inhibition of MAP4K4 at 3 uM
[34] = target: Platelet-activating factor receptor (Homo sapiens) (UniProt P25105); assay: Inhibition of human PAF at 3 uM
[35] = target: Type-2 angiotensin II receptor (Homo sapiens) (UniProt P50052); assay: Inhibition of human AT2 receptor at 3 uM; procedure, shortened: as §1
[36] = target: Glutamate NMDA receptor (Rattus norvegicus) (UniProt P35439+Q00959+Q00960+Q00961+Q62645+Q8VHN2+Q9R1M7); assay: Displacement of glycine from rat NMDA receptor at 3 uM; format: protein-complex assay; procedure, shortened: as §1
[37] = target: High affinity nerve growth factor receptor (Homo sapiens) (UniProt P04629); assay: Inhibition of TRKA at 3 uM
[38] = target: Mast/stem cell growth factor receptor Kit (Homo sapiens) (UniProt P10721); assay: Inhibition of KIT at 3 uM

Chain of Mitogen-activated protein kinase 8 (Homo sapiens) (P45983 whole entry): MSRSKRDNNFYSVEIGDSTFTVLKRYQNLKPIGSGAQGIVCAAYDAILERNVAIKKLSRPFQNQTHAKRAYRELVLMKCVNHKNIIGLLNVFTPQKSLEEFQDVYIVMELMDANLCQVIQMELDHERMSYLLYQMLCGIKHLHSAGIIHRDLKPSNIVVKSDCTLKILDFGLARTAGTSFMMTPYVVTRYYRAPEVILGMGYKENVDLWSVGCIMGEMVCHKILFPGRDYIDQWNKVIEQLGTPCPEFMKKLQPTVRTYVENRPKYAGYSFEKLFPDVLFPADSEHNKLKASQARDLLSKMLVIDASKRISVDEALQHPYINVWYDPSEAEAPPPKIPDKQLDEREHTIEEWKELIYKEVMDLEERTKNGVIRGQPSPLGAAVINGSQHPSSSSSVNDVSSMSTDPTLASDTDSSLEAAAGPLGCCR
Chain of AP2-associated protein kinase 1 (Homo sapiens) (Q2M2I8 whole entry, looked up): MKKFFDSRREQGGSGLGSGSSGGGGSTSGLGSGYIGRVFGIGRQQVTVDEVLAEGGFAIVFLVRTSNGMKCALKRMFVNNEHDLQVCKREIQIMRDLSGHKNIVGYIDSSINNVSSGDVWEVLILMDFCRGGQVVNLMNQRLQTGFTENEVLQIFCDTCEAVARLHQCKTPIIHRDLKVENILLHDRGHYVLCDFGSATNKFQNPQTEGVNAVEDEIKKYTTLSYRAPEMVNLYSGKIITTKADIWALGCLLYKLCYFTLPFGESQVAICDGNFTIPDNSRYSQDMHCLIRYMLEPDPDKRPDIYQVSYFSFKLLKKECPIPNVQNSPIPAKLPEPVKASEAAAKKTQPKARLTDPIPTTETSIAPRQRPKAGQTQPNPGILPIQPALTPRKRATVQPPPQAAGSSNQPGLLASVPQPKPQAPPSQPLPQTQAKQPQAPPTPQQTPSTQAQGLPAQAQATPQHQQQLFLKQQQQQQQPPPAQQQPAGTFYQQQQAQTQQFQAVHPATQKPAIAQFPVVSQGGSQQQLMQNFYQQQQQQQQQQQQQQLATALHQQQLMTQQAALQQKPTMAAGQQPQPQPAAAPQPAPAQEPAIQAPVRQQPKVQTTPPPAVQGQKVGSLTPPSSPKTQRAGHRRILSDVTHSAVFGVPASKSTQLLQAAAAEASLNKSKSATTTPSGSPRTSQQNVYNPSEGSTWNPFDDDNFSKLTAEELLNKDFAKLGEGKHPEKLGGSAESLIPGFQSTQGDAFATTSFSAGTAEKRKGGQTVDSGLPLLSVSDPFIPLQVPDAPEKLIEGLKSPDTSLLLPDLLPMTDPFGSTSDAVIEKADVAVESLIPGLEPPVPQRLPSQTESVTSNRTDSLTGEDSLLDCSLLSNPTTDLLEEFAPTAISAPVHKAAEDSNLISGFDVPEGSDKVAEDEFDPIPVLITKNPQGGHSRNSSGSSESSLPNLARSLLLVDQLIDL

## CN(C)CCOc1cc(-c2cn[nH]c2)ccc1NC(=O)C1COc2ccccc2O1 (stereo not drawn) [SR-3677]
[1]
  inhibition: < 10%
[2]
  inhibition: < 10%
[3]
  inhibition: < 10%
[4]
  inhibition: < 10%
[5]
  inhibition: < 10%
[6]
  inhibition at 10 µM: 46%
[7]
  inhibition: < 10%
[8]
  inhibition: < 10%
[9]
  inhibition: < 10%
[10]
  inhibition: < 10%
[11]
  inhibition: < 10%
[12]
  inhibition: < 10%
[13]
  inhibition: < 10%
[14]
  inhibition: < 10%
[15]
  Vd: 3 L/kg
[16]
  inhibition: < 10%
[17]
  inhibition: < 10%
[18]
  inhibition: < 10%
[19]
  inhibition: 2%
[20]
  inhibition: < 10%
[21]
  inhibition: < 10%
[22]
  IC50: 3.2 nM
[23]
  inhibition: < 10%
[24]
  inhibition: < 10%
[25]
  inhibition: < 10%
[26]
  inhibition: < 10%
[27]
  inhibition: < 10%
[28]
  inhibition: < 10%
[29]
  inhibition: < 10%
[30]
  inhibition: 77%
[31]
  inhibition: < 10%
[32]
  inhibition: < 10%
[33]
  inhibition: < 10%
[34]
  inhibition: -4%
[35]
  inhibition: -1%
[36]
  inhibition: -10%
[37]
  inhibition: < 10%
[38]
  inhibition: < 10%
